Experiments:
Neutrophil elastase = target: T1, Neutrophil elastase (Homo sapiens, UniProt P08246); assay: In vitro inhibitory activity against human leukocyte elastase (HLE)
T1 sequence (P08246 whole entry): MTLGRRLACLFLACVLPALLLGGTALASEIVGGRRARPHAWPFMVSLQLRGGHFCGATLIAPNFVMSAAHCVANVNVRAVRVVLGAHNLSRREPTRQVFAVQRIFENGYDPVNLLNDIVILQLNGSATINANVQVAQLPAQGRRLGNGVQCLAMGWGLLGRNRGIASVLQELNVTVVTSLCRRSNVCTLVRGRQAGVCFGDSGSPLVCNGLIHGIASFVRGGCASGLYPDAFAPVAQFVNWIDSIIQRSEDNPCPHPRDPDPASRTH
How it was run: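 HLE at 1 μg/mL mixed with inhibitor, with enzyme activity read 2 min after mixing. IC50 (μM) is the inhibitor concentration that cuts HLE activity by 50%.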

[1] = target: T2, Neutrophil elastase (Homo sapiens) (UniProt P08246); assay: Second-order rate constant for time-dependent inactivation of Human Leukocyte Elastase for 15 min
T2 sequence (whole entry): T1 sequence (P08246 whole entry)
How it was run: (§1)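 Inactivation of HLE by inhibitor was followed over 15 min. The second-order rate constant was expressed as k_obs/[I] (M^-1 s^-1). Where inhibition was not time-dependent, Ki was instead calculated from the initial velocity.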

[2] = target: T2, Neutrophil elastase (Homo sapiens); assay: Second-order rate constant for time-dependent inactivation of HLE for 15 min; how it was run: as §1
[3] = target: T2, Neutrophil elastase (Homo sapiens)

Row | IC50 (Neutrophil elastase) [nM] | k obs / 1 [1] [M⁻¹ s⁻¹] | k obs / 1 [2] [M⁻¹ s⁻¹] | k obs / 1 [3] [M⁻¹ s⁻¹] | Compound
1 | 1000 | – | – | – | COCC1=C(C(=O)OC(C)(C)C)N2C(=O)[C@H](OC)C2S(=O)(=O)C1 (stereo partly specified)
2 | 2400 | – | – | – | CO[C@H]1C(=O)N2C(C(=O)OC(C)(C)C)=C(CSc3nnc[nH]3)CS(=O)(=O)C12 (stereo partly specified)
3 | – | 15800 | – | – | CO[C@H]1C(=O)N2C(C(=O)OC(C)(C)C)=C(COC(=O)C(C)(C)C)CS(=O)(=O)C12 (stereo partly specified)
4 | 1620 | 15000 | – | – | CO[C@H]1C(=O)N2C(C(=O)OC(C)(C)C)=C(CSc3nnnn3C)CS(=O)(=O)C12 (stereo partly specified)
5 | – | – | 13800 | – | CO[C@H]1C(=O)N2C(C(=O)OC(C)(C)C)=C(COC(=O)CCC(=O)O)CS(=O)(=O)[C@H]12
6 | 1330 | – | – | 12700 | CO[C@H]1C(=O)N2C(C(=O)OC(C)(C)C)=C(COC(C)=O)CS(=O)(=O)C12 (stereo partly specified)
7 | – | – | 1630 | – | CO[C@H]1C(=O)N2C(C(=O)OC(C)(C)C)=C(C)CS(=O)(=O)C12 (stereo partly specified)
8 | – | 14900 | – | – | CO[C@H]1C(=O)N2C(C(=O)OC(C)(C)C)=C(CCl)CS(=O)(=O)C12 (stereo partly specified)
9 | 130 | – | 63900 | – | CO[C@H]1C(=O)N2C(C(=O)OC(C)(C)C)=C(COC(=O)N[C@@H](Cc3ccccc3)C(=O)O)CS(=O)(=O)C12 (stereo partly specified)

More lines, now with the values behind:

Row | Compound | IC50 (Neutrophil elastase) [nM] | k obs / 1 [1] [M⁻¹ s⁻¹] | k obs / 1 [2] [M⁻¹ s⁻¹] | k obs / 1 [3] [M⁻¹ s⁻¹]
10 | CCOC(=S)SCC1=C(C(=O)OC(C)(C)C)N2C(=O)[C@H](OC)C2S(=O)(=O)C1 (stereo partly specified) | 1820 | 4300 | – | –
11 | CO[C@H]1C(=O)N2C(C(=O)OC(C)(C)C)=C(CSc3nc[nH]n3)CS(=O)(=O)C12 (stereo partly specified) | – | 3500 | – | –
12 | CO[C@H]1C(=O)N2C(C(=O)OC(C)(C)C)=C(COC(=O)c3ccccc3)CS(=O)(=O)C12 (stereo partly specified) | – | 32500 | – | –
13 | CO[C@H]1C(=O)N2C3=C(COC3=O)CS(=O)(=O)C12 (stereo partly specified) | 57800 | 46 | – | –
14 | CO[C@H]1C(=O)N2C(C(=O)OC(C)(C)C)=C(COC(=O)NCc3ccccc3)CS(=O)(=O)C12 (stereo partly specified) | – | 15100 | – | –
15 | CO[C@H]1C(=O)N2C(C(=O)OC(C)(C)C)=C(CSc3nnnn3CC(=O)O)CS(=O)(=O)C12 (stereo partly specified) | – | 3700 | – | –
16 | CO[C@H]1C(=O)N2C(C(=O)OC(C)(C)C)=C(CSc3nnc(C)s3)CS(=O)(=O)C12 (stereo partly specified) | 2230 | – | 7900 | –
17 | CO[C@H]1C(=O)N2C(C(=O)OC(C)(C)C)=C(CSc3nccn3C)CS(=O)(=O)C12 (stereo partly specified) | 2330 | 1880 | – | –
18 | CO[C@H]1C(=O)N2C(C(=O)OC(C)(C)C)=C(C[S+]([O-])c3ccccc3)CS(=O)(=O)C12 (stereo partly specified) | 910 | – | 16800 | –
19 | C=CCC1=C(C(=O)OC(C)(C)C)N2C(=O)[C@H](OC)C2S(=O)(=O)C1 (stereo partly specified) | – | 6100 | – | –
20 | CO[C@H]1C(=O)N2C(C(=O)OC(C)(C)C)=C(CS(=O)(=O)c3ccccc3)CS(=O)(=O)C12 (stereo partly specified) | 440 | – | – | –
21 | CO[C@H]1C(=O)N2C(C(=O)OC(C)(C)C)=C(COC(N)=O)CS(=O)(=O)C12 (stereo partly specified) | – | – | 10800 | –
22 | CO[C@H]1C(=O)N2C(C(=O)OC(C)(C)C)=C(CSc3nc(=O)c(=O)[nH]n3C)CS(=O)(=O)C12 (stereo partly specified) | 630 | 8600 | – | –

Reference: ChEMBL document CHEMBL1124912, “Inhibition of human leukocyte elastase. 3. Synthesis and activity of 3'-substituted cephalosporins” (J Med Chem, 1990)
